Measurements taken from ChEMBL document CHEMBL4422642, “Antiproliferative and Antimigratory Effects of a Novel YAP-TEAD Interaction Inhibitor Identified Using in Silico Molecular Docking” (J Med Chem, 2019).
Activity calls are given as the source filed them. The rule behind the calls is not given here.

What was measured:
[1] = molecular target: T1, Transcriptional enhancer factor TEF-3 (Homo sapiens, UniProt Q15561); assay: Inhibition of Gal4-fused TEAD4 (unknown origin) interaction with YAP expressed in human HeLa cells assessed as basal transcriptional activity level after 6 hrs by nanoluciferase reporter gene assay; type: cell-based
[2] = Inhibition of TEAD in rat VSMC assessed as reduction in CCN1 m-RNA expression incubated for 2 hrs followed by compound wash out and re-treatment for 4 hrs by NanoGlo assay
[3] = molecular target: Transcriptional enhancer factor TEF-5 (Homo sapiens, UniProt Q99594); assay: Inhibition of Gal4-fused TEAD3 (unknown origin) interaction with YAP expressed in human HeLa cells assessed as basal transcriptional activity level after 6 hrs by nanoluciferase reporter gene assay; type: cell-based
HeLa [4] = assay: Antiproliferative activity against human HeLa cells assessed as reduction in EdU incorporation after 24 hrs by Hoechst 33342 staining-based fluorescence assay; type: functional, cell-based
How it was run: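 Click-iT EdU assay. Cells were treated with compound for 24 h total, with 10 μM EdU present for the final labeling period. Cells were then fixed in 4% formaldehyde, stained for EdU and counterstained with Hoechst 33342 for 20 min. EdU-positive nuclei were counted in at least three fields per well; n = 4.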

[5] = molecular target: T2, Transcriptional enhancer factor TEF-1 (Homo sapiens, UniProt P28347); assay: Inhibition of Gal4-fused TEAD1 (unknown origin) interaction with YAP expressed in human HeLa cells assessed as basal transcriptional activity level after 6 hrs by nanoluciferase reporter gene assay; type: cell-based
HeLa [6] = assay: Inhibition of TEAD in human HeLa cells assessed as reduction in CTGF m-RNA expression incubated for 2 hrs followed by compound wash out and re-treatment for 4 hrs by NanoGlo assay; type: cell-based
[7] = molecular target: T1, Transcriptional enhancer factor TEF-3; assay: Inhibition of Gal4-fused TEAD4 (unknown origin) interaction with YAP expressed in human HeLa cells assessed as basal transcriptional activity level up to 100 uM after 6 hrs by nanoluciferase reporter gene assay; type: cell-based
VSMC [8] = assay: Antiproliferative activity against rat VSMC assessed as reduction in EdU incorporation after 18 hrs by Hoechst 33342 staining-based fluorescence assay; type: functional, cell-based
Rattus norvegicus [9] = species on record: Rattus norvegicus; assay: (§1) Inhibition of TEAD (unknown origin) expressed in rat VSMC after 6 hrs by nanoluciferase reporter gene assay
How it was run: (§2)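 Rat aortic VSMCs stably transduced with the 8×TEAD secreted nanoluciferase reporter were treated with compound over a concentration range for 6 h. Conditioned medium was assayed for nanoluciferase activity.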

[10] = as §1; how it was run: as §2
Rattus norvegicus [11] = species on record: Rattus norvegicus; assay: Inhibition of TEAD in rat VSMC assessed as reduction in THBS m-RNA expression at 60 uM by RT-qPCR analysis
How it was run: (§3)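 Rat aortic VSMCs (male Sprague-Dawley, 10% FCS/DMEM) were treated with 60 μM compound for 6 h; n = 3. Total RNA was reverse-transcribed with random primers and quantified by SYBR Green qPCR. Data were normalized to nonstimulated controls.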

HeLa [12] = assay: Inhibition of TNT1 m-RNA expression in human HeLa cells incubated for 2 hrs followed by compound wash out and re-treatment for 4 hrs by NanoGlo assay; type: functional, cell-based
Rattus norvegicus [13] = species on record: Rattus norvegicus; assay: Inhibition of TEAD in rat VSMC assessed as reduction in CTGF m-RNA expression at 60 uM by RT-qPCR analysis; how it was run: as §3
VSMC [14] = assay: Inhibition of PGK1 m-RNA expression in rat VSMC at 60 uM by RT-qPCR analysis; type: functional, cell-based; how it was run: as §3
HeLa [15] = assay: Inhibition of TEAD in human HeLa cells assessed as reduction in CCN1 m-RNA expression incubated for 2 hrs followed by compound wash out and re-treatment for 4 hrs by NanoGlo assay; type: cell-based
HeLa [16] = assay: Antimigratory activity in human HeLa cells at 40 to 80 uM incubated for overnight followed by media replacement and measured every hour for 24 hrs by phase contrast microscopic analysis; type: functional, cell-based
How it was run: (§4)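 IncuCyte real-time scratch wound assay. Cells were seeded in 96-well plates and grown 36 h, then pretreated overnight with compound. Wells were scratched and the medium was replaced with compound-containing medium. Phase-contrast images of the wound were taken hourly for 24 h and relative wound confluence was calculated; n = 4.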

VSMC [17] = assay: Antiproliferative activity against human VSMC assessed as reduction in EdU incorporation after 18 hrs by Hoechst 33342 staining-based fluorescence assay; type: functional, cell-based
Rattus norvegicus [18] = species on record: Rattus norvegicus; assay: Inhibition of TEAD in rat VSMC assessed as reduction in CCN1 protein expression up to 60 uM by Western blot analysis
How it was run: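 VSMCs were treated with compound over a concentration range for 16 h; n = 4. CCN1 protein in total cell lysates was measured by Western blot with GAPDH probed alongside.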

VSMC [19] = assay: Antimigratory activity in rat VSMC incubated for overnight followed by media replacement and measured every hour for 24 hrs by phase contrast microscopic analysis; type: functional, cell-based; how it was run: as §4
[20] = molecular target: T2, Transcriptional enhancer factor TEF-1; assay: Inhibition of Gal4-fused TEAD1 (unknown origin) interaction with YAP expressed in human HeLa cells assessed as basal transcriptional activity level up to 100 uM after 6 hrs by nanoluciferase reporter gene assay; type: cell-based
Rattus norvegicus [21] = species on record: Rattus norvegicus; assay: Inhibition of TEAD in rat VSMC assessed as reduction in MAYDM m-RNA expression at 60 uM by RT-qPCR analysis; how it was run: as §3
VSMC [22] = assay: Inhibition of TBP m-RNA expression in rat VSMC at 60 uM by RT-qPCR analysis; type: functional, cell-based; how it was run: as §3
[23] = Inhibition of TEAD in rat VSMC assessed as reduction in CTGF m-RNA expression incubated for 2 hrs followed by compound wash out and re-treatment for 4 hrs by NanoGlo assay
HeLa [24] = assay: Cytotoxicity against human HeLa cells assessed as reduction in cell viability by measuring ethidium homodimer-1 uptake at 20 uM preincubated for 10 mins followed by ethidium homodimer-1 addition measured after 10 mins by fluorescence assay; type: cell-based
How it was run: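 Live/dead cell viability assay in HeLa cells. Maximum death was set by treating cells 10 min with 0.1% Triton-X, then 10 min with 0.4 μM ethidium homodimer-1. Fluorescence was read on a plate reader.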

HeLa [25] = assay: Inhibition of Gal4 expression in human HeLa cells assessed as basal transcriptional activity level at 100 uM after 6 hrs by nanoluciferase reporter gene assay; type: functional, cell-based
VSMC [26] = assay: Antimigratory activity in […] incubated for overnight followed by media replacement and measured every hour for 24 hrs by phase contrast microscopic analysis; type: functional, cell-based; how it was run: as §4
Rattus norvegicus [27] = species on record: Rattus norvegicus; assay: Inhibition of TEAD in rat VSMC assessed as reduction in CCN1 m-RNA expression at 60 uM by RT-qPCR analysis; how it was run: as §3
[28] = molecular target: T2, Transcriptional enhancer factor TEF-1; assay: Binding affinity to TEAD1 (194 to 411 residues) (unknown origin) by NMR analysis
How it was run: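 STD NMR at 700 MHz in PBS pH 7.4 containing 60% D2O, with about 20 μM TEAD1 and 2 mM compound. Saturation time 7 s; on-resonance 0.85 ppm, off-resonance −28 ppm; eight scans. Blank runs without protein or ligand were included.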

Rattus norvegicus [29] = species on record: Rattus norvegicus; assay: Inhibition of TEAD in rat VSMC assessed as reduction in PAI1 m-RNA expression at 60 uM by RT-qPCR analysis; how it was run: as §3

T2 sequence (P28347 whole entry, the tested form may be a part): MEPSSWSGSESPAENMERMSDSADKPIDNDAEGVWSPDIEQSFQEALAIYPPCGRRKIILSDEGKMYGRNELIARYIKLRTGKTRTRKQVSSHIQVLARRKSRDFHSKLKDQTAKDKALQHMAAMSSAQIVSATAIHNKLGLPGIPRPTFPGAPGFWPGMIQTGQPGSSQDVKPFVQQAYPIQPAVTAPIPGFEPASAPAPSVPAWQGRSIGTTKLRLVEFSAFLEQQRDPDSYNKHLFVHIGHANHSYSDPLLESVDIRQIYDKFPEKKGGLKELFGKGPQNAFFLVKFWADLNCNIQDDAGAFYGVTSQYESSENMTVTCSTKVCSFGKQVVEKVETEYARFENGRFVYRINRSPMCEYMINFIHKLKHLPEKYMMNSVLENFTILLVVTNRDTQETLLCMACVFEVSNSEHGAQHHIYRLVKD
T1 sequence (Q15561 whole entry, the tested form may be a part): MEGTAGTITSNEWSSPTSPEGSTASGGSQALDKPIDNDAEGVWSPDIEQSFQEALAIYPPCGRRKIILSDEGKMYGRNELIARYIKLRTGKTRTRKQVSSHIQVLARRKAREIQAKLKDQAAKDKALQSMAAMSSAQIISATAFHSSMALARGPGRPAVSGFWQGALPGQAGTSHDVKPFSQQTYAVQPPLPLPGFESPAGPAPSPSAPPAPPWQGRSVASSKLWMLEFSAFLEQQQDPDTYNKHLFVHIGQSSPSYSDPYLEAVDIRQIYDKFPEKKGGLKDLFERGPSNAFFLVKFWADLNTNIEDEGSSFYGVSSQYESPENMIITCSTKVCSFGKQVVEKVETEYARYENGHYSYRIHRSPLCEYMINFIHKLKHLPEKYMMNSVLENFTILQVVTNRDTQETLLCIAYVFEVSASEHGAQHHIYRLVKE
Transcriptional enhancer factor TEF-5, sequence (Q99594 whole entry, the tested form may be a part): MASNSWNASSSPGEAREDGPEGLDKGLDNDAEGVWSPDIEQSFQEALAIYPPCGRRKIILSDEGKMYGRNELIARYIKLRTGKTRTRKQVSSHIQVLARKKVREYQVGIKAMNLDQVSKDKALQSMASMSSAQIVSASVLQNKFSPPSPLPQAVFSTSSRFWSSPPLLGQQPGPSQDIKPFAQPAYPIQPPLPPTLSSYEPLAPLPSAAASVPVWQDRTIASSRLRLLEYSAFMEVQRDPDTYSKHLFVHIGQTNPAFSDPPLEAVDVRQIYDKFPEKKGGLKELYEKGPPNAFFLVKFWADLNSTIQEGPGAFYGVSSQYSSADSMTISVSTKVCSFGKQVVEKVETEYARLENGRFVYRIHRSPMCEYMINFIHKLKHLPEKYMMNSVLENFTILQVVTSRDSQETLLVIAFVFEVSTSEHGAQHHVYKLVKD

Compound: Cc1ccc2c(c1)c1c3n2CCNC3CCC1 (stereo not given) [PIRLINDOLE]
- IC50 [1]: 36 µM
- EC50 [2]: 48 µM
- IC50 [3]: 44 µM
- Activity (HeLa [4]): Dose-dependent effect
- IC50 [5]: 40 µM
- inhibition (HeLa [6]): Dose-dependent effect
- inhibition [7]: Active
- Activity (VSMC [8]): Dose-dependent effect
- EC50 (VSMC [8]): 10 µM
- inhibition (Rattus norvegicus [9]): Dose-dependent effect
- IC50 [10]: 24 µM
- inhibition (Rattus norvegicus [11]): Active
- inhibition (HeLa [12]): inactive
- inhibition (Rattus norvegicus [13]): Active
- inhibition (VSMC [14]): inactive
- inhibition (HeLa [15]): Dose-dependent effect
- Activity (HeLa [16]): Active
- EC50 (VSMC [17]): 1.5 µM
- inhibition (Rattus norvegicus [18]): Active
- Activity (VSMC [19]): Dose-dependent effect
- inhibition [20]: Active
- inhibition (Rattus norvegicus [21]): Active
- inhibition (VSMC [22]): inactive
- EC50 [23]: 58 µM
- Activity (HeLa [24]): Non-Toxic
- inhibition (HeLa [25]): inactive
- Activity (VSMC [26]): Dose-dependent effect
- inhibition (Rattus norvegicus [27]): Active
- Activity [28]: Active
- inhibition (Rattus norvegicus [29]): Active
